# Calls of active or inactive are those of the source. No cut-off for these calls is given here.
# System: Staphylococcus aureus
# Test: Antibacterial activity against methicillin-resistant Staphylococcus aureus USA300 NRS384 clinical isolate preincubated followed by bacterial subculturing for 2 weeks
# Assay type: functional
# Conditions: not given
row,Compound,Activity
1,CCCCCCCCCOc1ccc(NC(=O)Nc2ccc(/C(C)=N/NC(=N)N)cc2)cc1,Active
2,C/C(=N\NC(=N)N)c1ccc(NC(=O)Nc2ccc(OCc3ccccc3)cc2)cc1,Active
3,C/C(=N\NC(=N)N)c1ccc(NC(=O)Nc2ccc(OCC3CCC3)cc2)cc1,Active

# System: Staphylococcus aureus
# Test: Antibacterial activity against methicillin-resistant Staphylococcus aureus USA400 NRS123 clinical isolate after 20 hrs by broth microdilution method
# Assay type: functional
# Conditions: USA400 NRS123, 20 h
# Procedure, shortened: (§1)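 CLSI broth microdilution in cation-adjusted Mueller Hinton broth; compounds serially diluted, triplicate samples; 37 °C, 20 h. MIC read visually as lowest concentration with no visible growth; mean of triplicate determinations reported.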
row,Compound,MIC
1,CCCCCCCCCOc1ccc(NC(=O)Nc2ccc(/C(C)=N/NC(=N)N)cc2)cc1,32 µg/mL
2,C/C(=N\NC(=N)N)c1ccc(NC(=O)Nc2ccc(OCc3ccccc3)cc2)cc1,8 µg/mL
3,C/C(=N\NC(=N)N)c1ccc(NC(=O)Nc2ccc(OCC3CCC3)cc2)cc1,16 µg/mL

# System: Staphylococcus aureus
# Test: Antibacterial activity against methicillin-resistant Staphylococcus aureus USA300 NRS384 clinical isolate after 20 hrs by broth microdilution method
# Assay type: functional
# Conditions: USA300 NRS384, 20 h
# Procedure, shortened: as §1
row,Compound,MIC
1,CCCCCCCCCOc1ccc(NC(=O)Nc2ccc(/C(C)=N/NC(=N)N)cc2)cc1,32 µg/mL
2,C/C(=N\NC(=N)N)c1ccc(NC(=O)Nc2ccc(OCc3ccccc3)cc2)cc1,8 µg/mL
3,C/C(=N\NC(=N)N)c1ccc(NC(=O)Nc2ccc(OCC3CCC3)cc2)cc1,16 µg/mL

# System: Staphylococcus aureus
# Test: Bactericidal activity against vancomycin-resistant Staphylococcus aureus VRSA4 after 18 hrs by broth microdilution method
# Assay type: functional
# Conditions: VRSA4, 18 h
# Procedure, shortened: (§2)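 From MIC wells without visible growth, 5 uL spotted onto Tryptic soy agar, incubated 37 °C for at least 18 h; MBC taken as lowest concentration giving 99.9% growth inhibition.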
row,Compound,MBC
1,CCCCCCCCCOc1ccc(NC(=O)Nc2ccc(/C(C)=N/NC(=N)N)cc2)cc1,16 µg/mL
2,C/C(=N\NC(=N)N)c1ccc(NC(=O)Nc2ccc(OCc3ccccc3)cc2)cc1,8 µg/mL
3,C/C(=N\NC(=N)N)c1ccc(NC(=O)Nc2ccc(OCC3CCC3)cc2)cc1,16 µg/mL

# System: Staphylococcus aureus
# Test: Bactericidal activity against Staphylococcus aureus RN4220 NRS107 clinical isolate after 18 hrs by broth microdilution method
# Assay type: functional
# Conditions: RN4220 NRS107, 18 h
# Procedure, shortened: as §2
row,Compound,MBC
1,CCCCCCCCCOc1ccc(NC(=O)Nc2ccc(/C(C)=N/NC(=N)N)cc2)cc1,64 µg/mL
2,C/C(=N\NC(=N)N)c1ccc(NC(=O)Nc2ccc(OCc3ccccc3)cc2)cc1,8 µg/mL
3,C/C(=N\NC(=N)N)c1ccc(NC(=O)Nc2ccc(OCC3CCC3)cc2)cc1,16 µg/mL

# System: Staphylococcus aureus
# Test: Bactericidal activity against methicillin-resistant Staphylococcus aureus USA100 NRS382 clinical isolate after 18 hrs by broth microdilution method
# Assay type: functional
# Conditions: USA100 NRS382, 18 h
# Procedure, shortened: as §2
row,Compound,MBC
1,CCCCCCCCCOc1ccc(NC(=O)Nc2ccc(/C(C)=N/NC(=N)N)cc2)cc1,32 µg/mL
2,C/C(=N\NC(=N)N)c1ccc(NC(=O)Nc2ccc(OCc3ccccc3)cc2)cc1,> 128 µg/mL
3,C/C(=N\NC(=N)N)c1ccc(NC(=O)Nc2ccc(OCC3CCC3)cc2)cc1,16 µg/mL

# System: Staphylococcus aureus
# Test: Bactericidal activity against vancomycin-resistant Staphylococcus aureus VRSA10 after 18 hrs by broth microdilution method
# Assay type: functional
# Conditions: VRSA10, 18 h
# Procedure, shortened: as §2
row,Compound,MBC
1,CCCCCCCCCOc1ccc(NC(=O)Nc2ccc(/C(C)=N/NC(=N)N)cc2)cc1,32 µg/mL
2,C/C(=N\NC(=N)N)c1ccc(NC(=O)Nc2ccc(OCc3ccccc3)cc2)cc1,> 64 µg/mL
3,C/C(=N\NC(=N)N)c1ccc(NC(=O)Nc2ccc(OCC3CCC3)cc2)cc1,32 µg/mL

# System: Staphylococcus aureus
# Test: Antibacterial activity against methicillin-resistant Staphylococcus aureus USA200 NRS383 clinical isolate after 20 hrs by broth microdilution method
# Assay type: functional
# Conditions: USA200 NRS383, 20 h
# Procedure, shortened: as §1
row,Compound,MIC
1,CCCCCCCCCOc1ccc(NC(=O)Nc2ccc(/C(C)=N/NC(=N)N)cc2)cc1,16 µg/mL
2,C/C(=N\NC(=N)N)c1ccc(NC(=O)Nc2ccc(OCc3ccccc3)cc2)cc1,8 µg/mL
3,C/C(=N\NC(=N)N)c1ccc(NC(=O)Nc2ccc(OCC3CCC3)cc2)cc1,16 µg/mL

# System: Staphylococcus aureus
# Test: Antibacterial activity against methicillin-resistant Staphylococcus aureus USA100 NRS382 clinical isolate preincubated followed by bacterial subculturing for 2 weeks
# Assay type: functional
# Conditions: not given
row,Compound,Activity
1,CCCCCCCCCOc1ccc(NC(=O)Nc2ccc(/C(C)=N/NC(=N)N)cc2)cc1,Active
2,C/C(=N\NC(=N)N)c1ccc(NC(=O)Nc2ccc(OCc3ccccc3)cc2)cc1,Active
3,C/C(=N\NC(=N)N)c1ccc(NC(=O)Nc2ccc(OCC3CCC3)cc2)cc1,Active

# System: Staphylococcus aureus
# Test: Antibacterial activity against vancomycin-resistant Staphylococcus aureus VRSA4 after 20 hrs by broth microdilution method
# Assay type: functional
# Conditions: VRSA4, 20 h
# Procedure, shortened: as §1
row,Compound,MIC
1,CCCCCCCCCOc1ccc(NC(=O)Nc2ccc(/C(C)=N/NC(=N)N)cc2)cc1,16 µg/mL
2,C/C(=N\NC(=N)N)c1ccc(NC(=O)Nc2ccc(OCc3ccccc3)cc2)cc1,8 µg/mL
3,C/C(=N\NC(=N)N)c1ccc(NC(=O)Nc2ccc(OCC3CCC3)cc2)cc1,16 µg/mL

# System: Staphylococcus aureus
# Test: Antibacterial activity against Staphylococcus aureus RN4220 NRS107 clinical isolate after 20 hrs by broth microdilution method
# Assay type: functional
# Conditions: RN4220 NRS107, 20 h
# Procedure, shortened: as §1
row,Compound,MIC
1,CCCCCCCCCOc1ccc(NC(=O)Nc2ccc(/C(C)=N/NC(=N)N)cc2)cc1,32 µg/mL
2,C/C(=N\NC(=N)N)c1ccc(NC(=O)Nc2ccc(OCc3ccccc3)cc2)cc1,8 µg/mL
3,C/C(=N\NC(=N)N)c1ccc(NC(=O)Nc2ccc(OCC3CCC3)cc2)cc1,16 µg/mL

# System: Staphylococcus aureus
# Test: Antibacterial activity against methicillin-resistant Staphylococcus aureus USA100 NRS382 clinical isolate after 20 hrs by broth microdilution method
# Assay type: functional
# Conditions: USA100 NRS382, 20 h
# Procedure, shortened: as §1
row,Compound,MIC
1,CCCCCCCCCOc1ccc(NC(=O)Nc2ccc(/C(C)=N/NC(=N)N)cc2)cc1,32 µg/mL
2,C/C(=N\NC(=N)N)c1ccc(NC(=O)Nc2ccc(OCc3ccccc3)cc2)cc1,4 µg/mL
3,C/C(=N\NC(=N)N)c1ccc(NC(=O)Nc2ccc(OCC3CCC3)cc2)cc1,16 µg/mL

# System: Staphylococcus aureus
# Test: Bactericidal activity against methicillin-resistant Staphylococcus aureus USA200 NRS383 clinical isolate after 18 hrs by broth microdilution method
# Assay type: functional
# Conditions: USA200 NRS383, 18 h
# Procedure, shortened: as §2
row,Compound,MBC
1,CCCCCCCCCOc1ccc(NC(=O)Nc2ccc(/C(C)=N/NC(=N)N)cc2)cc1,32 µg/mL
2,C/C(=N\NC(=N)N)c1ccc(NC(=O)Nc2ccc(OCc3ccccc3)cc2)cc1,16 µg/mL
3,C/C(=N\NC(=N)N)c1ccc(NC(=O)Nc2ccc(OCC3CCC3)cc2)cc1,32 µg/mL

# System: Staphylococcus aureus
# Test: Antibacterial activity against methicillin-resistant Staphylococcus aureus USA200 NRS383 clinical isolate preincubated followed by bacterial subculturing for 2 weeks
# Assay type: functional
# Conditions: not given
row,Compound,Activity
1,CCCCCCCCCOc1ccc(NC(=O)Nc2ccc(/C(C)=N/NC(=N)N)cc2)cc1,Active
2,C/C(=N\NC(=N)N)c1ccc(NC(=O)Nc2ccc(OCc3ccccc3)cc2)cc1,Active
3,C/C(=N\NC(=N)N)c1ccc(NC(=O)Nc2ccc(OCC3CCC3)cc2)cc1,Active

# System: Staphylococcus aureus
# Test: Bactericidal activity against methicillin-resistant Staphylococcus aureus USA300 NRS384 clinical isolate after 18 hrs by broth microdilution method
# Assay type: functional
# Conditions: USA300 NRS384, 18 h
# Procedure, shortened: as §2
row,Compound,MBC
1,CCCCCCCCCOc1ccc(NC(=O)Nc2ccc(/C(C)=N/NC(=N)N)cc2)cc1,32 µg/mL
2,C/C(=N\NC(=N)N)c1ccc(NC(=O)Nc2ccc(OCc3ccccc3)cc2)cc1,8 µg/mL
3,C/C(=N\NC(=N)N)c1ccc(NC(=O)Nc2ccc(OCC3CCC3)cc2)cc1,16 µg/mL

# System: Staphylococcus aureus
# Test: Antibacterial activity against methicillin-resistant Staphylococcus aureus USA400 NRS123 clinical isolate preincubated followed by bacterial subculturing for 2 weeks
# Assay type: functional
# Conditions: not given
row,Compound,Activity
1,CCCCCCCCCOc1ccc(NC(=O)Nc2ccc(/C(C)=N/NC(=N)N)cc2)cc1,Active
2,C/C(=N\NC(=N)N)c1ccc(NC(=O)Nc2ccc(OCc3ccccc3)cc2)cc1,Active
3,C/C(=N\NC(=N)N)c1ccc(NC(=O)Nc2ccc(OCC3CCC3)cc2)cc1,Active

# System: Staphylococcus aureus
# Test: Bactericidal activity against methicillin-resistant Staphylococcus aureus USA400 NRS123 clinical isolate after 18 hrs by broth microdilution method
# Assay type: functional
# Conditions: USA400 NRS123, 18 h
# Procedure, shortened: as §2
row,Compound,MBC
1,CCCCCCCCCOc1ccc(NC(=O)Nc2ccc(/C(C)=N/NC(=N)N)cc2)cc1,64 µg/mL
2,C/C(=N\NC(=N)N)c1ccc(NC(=O)Nc2ccc(OCc3ccccc3)cc2)cc1,> 64 µg/mL
3,C/C(=N\NC(=N)N)c1ccc(NC(=O)Nc2ccc(OCC3CCC3)cc2)cc1,32 µg/mL

# System: Staphylococcus aureus
# Test: Antibacterial activity against vancomycin-resistant Staphylococcus aureus VRSA10 after 20 hrs by broth microdilution method
# Assay type: functional
# Conditions: VRSA10, 20 h
# Procedure, shortened: as §1
row,Compound,MIC
1,CCCCCCCCCOc1ccc(NC(=O)Nc2ccc(/C(C)=N/NC(=N)N)cc2)cc1,32 µg/mL
2,C/C(=N\NC(=N)N)c1ccc(NC(=O)Nc2ccc(OCc3ccccc3)cc2)cc1,8 µg/mL
3,C/C(=N\NC(=N)N)c1ccc(NC(=O)Nc2ccc(OCC3CCC3)cc2)cc1,16 µg/mL
